Experimental data reported in ChEMBL document CHEMBL1123247, “Nucleoside conjugates. 7. Synthesis and antitumor activity of 1-beta-D-arabinofuranosylcytosine conjugates of ether lipids” (J Med Chem, 1986).
Where “and” joins values, the source holds several entries; their conditions need not be identical. Equal values may be shown once.

Legend:
[1] = test system: L1210; assay: Antitumor activity was determined against the ip implanted L1210 leukemia in mice by range in survival days at 131 and 258 mg/kg (treatment of 1qd schedule) dosage; Range is 8-9; assay type: functional, Mus musculus; settings: route intraperitoneal
Procedure, shortened: (§1)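 DBA/2J mice, 23-28 g, in groups of 6, were inoculated ip with 1×10^6 L1210 cells on day 0. Dosing was ip starting 24 h later on the stated daily schedules. Conjugates were given as sonicated solutions and reference prodrugs as suspensions in 0.9% NaCl with 0.5% Tween-80. Mice were observed daily until death or 45 days. Median survival T/C was calculated from survivors per NCI protocols.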

[2] = test system: L1210; assay: Antitumor activity was determined against the ip implanted L1210 leukemia in mice by range in survival days at 26 and 51 mg/kg (treatment of 1-5qd schedule) dosage; Range is 11-12; assay type: functional, Mus musculus; settings: route intraperitoneal; procedure, shortened: as §1
[3] = test system: L1210; assay: Antitumor activity against the ip implanted L1210 leukemia in mice expressed as optimal dose (1-5qd treatment schedule) required to produce greatest increase in life span was determined; assay type: functional, Mus musculus
Procedure, shortened: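 DBA/2J mice, groups of 6 (23-28 g), were inoculated ip with 1 × 10^6 L1210 cells on day 0. Dosing was ip from 24 h, in 0.9% NaCl with 0.5% Tween-80 (sonicated solution or suspension). Mice were observed daily until death or day 45. Median survival T/C followed NCI protocols, and ILS = (T/C − 1) × 100. Active range means doses giving ILS ≥25%; optimal dose means greatest ILS.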

[4] = test system: L1210; assay: Antitumor activity was determined against the ip implanted L1210 leukemia in mice by change in […] at 131 and 258 mg/kg (treatment of 1qd schedule) dosage; assay type: functional, Mus musculus; settings: route intraperitoneal
Procedure, shortened: (§2)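 DBA/2J mice, 6 per group (wt 23-28 g), inoculated ip with 1×10^6 L1210 cells on day 0. Treatment was given ip in 0.9% NaCl with 0.5% Tween-80, starting 24 h later. Weight change was taken on day 8. Mice were observed daily until death or 45 days. Median survival T/C and %ILS = (T/C − 1) × 100 came from survivors per NCI protocols, and 45-day survivors were counted.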

[5] = test system: L1210; assay: Antitumor activity was determined against the ip implanted L1210 leukemia in mice by change in […] at 26 and 51 mg/kg (treatment of 1-5qd schedule) dosage; assay type: functional, Mus musculus; settings: route intraperitoneal; procedure, shortened: as §2
[6] = test system: L1210; assay: Antitumor activity was determined against the ip implanted L1210 leukemia in mice by 45-day survivors in mice at 131 and 258 mg/kg (treatment of 1qd schedule) dosage; assay type: functional, Mus musculus; settings: route intraperitoneal
Procedure, shortened: (§3)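 DBA/2J mice in groups of 6 (wt 23-28 g) were inoculated ip with 1×10^6 L1210 cells on day 0. Dosing was ip from 24 h, in 0.9% NaCl with 0.5% Tween-80 (conjugates sonicated), across a range of doses. Mice were observed daily until death or 45 days. Median T/C was computed from survivors per NCI protocols, and ILS = (T/C − 1)×100.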

[7] = test system: L1210; assay: Antitumor activity was determined against the ip implanted L1210 leukemia in mice by 45-day survivors in mice at 26 and 51 mg/kg (treatment of 1-5qd schedule) dosage; assay type: functional, Mus musculus; settings: route intraperitoneal; procedure, shortened: as §3
[8] = test system: L1210; assay: Antitumor activity was determined against the ip implanted L1210 leukemia in mice by percent increase in life span at 131 and 258 mg/kg (treatment of 1qd schedule) dosage; assay type: functional, Mus musculus; settings: route intraperitoneal; procedure, shortened: as §3
[9] = test system: L1210; assay: Antitumor activity was determined against the ip implanted L1210 leukemia in mice by percent increase in life span at 26 and 51 mg/kg (treatment of 1-5qd schedule) dosage; assay type: functional, Mus musculus; settings: route intraperitoneal; procedure, shortened: as §3
[10] = test system: L1210; assay: Antitumor activity was determined against the ip implanted L1210 leukemia in mice by median survival time at 131 adn 258 mg/kg (treatment of 1qd schedule) dosage; 8.0/8.0; settings: route intraperitoneal
[11] = test system: L1210; assay: Antitumor activity was determined against the ip implanted L1210 leukemia in mice by median survival time at 26 and 51 mg/kg (treatment of 1-5qd schedule) dosage; 11.0/8.0; settings: route intraperitoneal
[12] = test system: AMML; assay: Compound was tested for the inhibition of AMML (acute myelomonocytic leukemia); assay type: functional, cell-based; settings: Homo sapiens
Procedure, shortened: (§4)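 Human leukemia and solid tumor cells in culture were exposed to compound for 48 h. Viability was scored by trypan blue dye exclusion. IC50 (50% inhibition) was estimated from response curves of three separate experiments.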

[13] = test system: CML/BC; assay: Compound was tested for the inhibition of CML/BC(chronic myeloid leukemia, blast crisis); assay type: functional, cell-based; settings: Homo sapiens; procedure, shortened: as §4
[14] = test system: Glioblastoma cell line; assay: Compound was tested for the inhibition of glioblastoma; assay type: functional, cell-based; settings: Homo sapiens; procedure, shortened: as §4
[15] = test system: HL-60; assay: Compound was tested for the inhibition of human HL60 Leukemia; assay type: functional, cell-based; procedure, shortened: as §4
[16] = test system: NSCLC; assay: Compound was tested for the inhibition of non- small cell lung cancer; assay type: functional, cell-based; settings: Homo sapiens; procedure, shortened: as §4
[17] = test system: Small cell lung cancer cell line; assay: Compound was tested for the inhibition of small cell lung cancer; assay type: functional, cell-based; settings: Homo sapiens; procedure, shortened: as §4

Row | Compound | Range [1] | Range [2] | Optimal dose [3] | Weight change [4] [g mouse-1] | Weight change [5] [g mouse-1] | Survivors [6] | Survivors [7] | ILS [8] | ILS [9] | median survival time [10] [days] | median survival time [11] [days] | IC50 [12] [µM] | IC50 [13] [µM] | IC50 [14] [µM] | IC50 [15] [µM] | IC50 [16] [µM] | IC50 [17] [µM]
1 | CCCCCCCCCCCCCCCCOCC(COP(=O)(O)O)OC(=O)CCCCCCCCCCCCCCC.Nc1ccn([C@@H]2O[C@H](COP(=O)(O)O)[C@@H](O)[C@@H]2O)c(=O)n1 (racemic) | 8 | 11 | 26 mg and 51 mg | -0.8 | 1.1 | 0 | 0 | 0 | 38 | 8 | 11 |  |  |  |  |  | 
2 | CCCCCCCCCCCCCCCCCCOCC(COP(=O)([O-])OCC[N+](C)(C)C)OC.Nc1ccn([C@@H]2O[C@H](CO)[C@@H](O)[C@@H]2O)c(=O)n1 (configuration not stated) |  |  |  |  |  |  |  |  |  |  |  | 1.35 | 0.25 | 27 | 0.26 | 34 | 38
